An excerpt weighted towards active compounds, which were near 3.8% of everything screened.
Lipid droplet: modulators of hepatic lipid droplet formation; AML12 mouse hepatocytes, oleate lipid droplets, BODIPY imaging; inhibition, % at 6.5 µM; 240,000 tested, 0.4% active;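 active = lipid droplet intensity inhibited by at least 50%, with more than 500 cells counted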
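Assay system: AML12 mouse liver cells | Compound: 6.5 µM single-point dosing | Schedule: Overnight exposure | Technique: Fluorescence imaging, 20x objective, two fields per well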
NS3 helicase inh: inhibitors of Hepatitis C virus NS3 helicase. inhibition, % at 10.9 µM. 290,000 tested, 0.56% active. NS3 helicase DNA unwinding, Cy5 molecular beacon fluorescence;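 active = inhibition above the mean of all tested compounds plus 3 SD, set per campaign, cut at about 35% in these data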
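System: NS3 helicase fragment of HCV / Schedule: 1 h at 25 °C / Control set: DMSO alone as 0% and 110 µM thioflavine S as 100% / Reagent: Cy5/quencher beacon DNA duplex and ATP to start / Technique: Cy5 fluorescence / Replication: singlicate / Evaluation: % inhibition of end-to-start signal ratio versus controls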
HSP90 inh: HSP90 refolding inhibition in rabbit reticulocyte lysate; luciferase refolding luminescence, 3 h; inhibition, % at 5.6 µM; 290,000 tested, 0.91% active; AID 1789;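 active = inhibition above the screen-wide mean plus 3 SD, computed separately per campaign, cut at about 16% in these data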;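 also: inhibitors lower the luminescence because luciferase stays unfolded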
HSF-1 act: increases HSF-1 driven luciferase reporter signal; NIH3T3-HGL HSF-1 luciferase reporter, MG132, 8 h; 100% = twice DMSO control signal; activation, % at 9 µM; 300,000 tested, 1.7% active; AID 504408;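 active = mean replicate activation of at least 50% with a set share of replicates each reaching 50%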
HSF1 inhib: HSF1 inhibition | NIH3T3-HGL HSE-luciferase, MG132-induced, luminescence 8 h; active compounds read low | activity change, negative = inhibition, % at 7.5 µM (by protocol) | 300,000 tested, 0.77% active;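 active = more than half of replicate wells show activity change below -50%, luminescence cut by over half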;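 also: luciferase reports HSF-1 transcriptional activity via heat shock element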
Hits are given with their value; i = inactive; ? = inconclusive; nt = no result given.

SMILES	Lipid droplet	NS3 helicase inh	HSP90 inh	HSF-1 act	HSF1 inhib
COc1ccccc1Nc1cc(C(=O)N2CCc3ccccc3C2)c2ccccc2n1	i	i	i	i	i
COc1ccc(C(=O)NCCn2cc(SCC(=O)N3CCOCC3)c3ccccc32)cc1	nt	i	46.7	i	i
Oc1oc(C=Nc2ccc(F)cc2F)c2ccccc12	i	i	i	i	i
COc1ccccc1-c1ccc(SCC(=O)Nc2cc(C)on2)nn1	i	i	i	60.2	i
COc1ccc2c(c1)c1nc3ccccc3nc1n2CCCN1C(=O)c2ccccc2C1=O	i	i	i	i	i
Cc1ccc(-c2nnc(NC(=O)Cc3ccc(F)cc3)o2)c(C)c1	i	i	i	i	i
COc1ccc(NC(=O)c2csc3c2CCCC3)cc1	i	i	i	53	i
Cc1ccc(S(=O)(=O)N(CC(=O)NCC2CCCO2)Cc2cccc(C)c2)cc1 (stereo not drawn)	i	i	i	i	i
Cc1nc(Nc2nc(CSc3ccc(Cl)cc3)cc(=O)[nH]2)nc2ccccc12	i	i	i	61	i
O=[N+]([O-])c1cccc(N/N=C/c2cccc(O)c2O)c1	i	i	i	64.8	i
CC(C)N(C(=O)CS(=O)(=O)c1ccc(Cl)c(Cl)c1)C(C)C	i	i	i	i	i
Cn1c(-c2ccc3c(c2)OCO3)cc(=O)c2ccccc21	i	i	i	i	i
CCc1nc(SCC(=O)NCCc2ccc(OC)c(OC)c2)c2c(=O)n(C)c(=O)n(C)c2n1	i	nt	nt	i	-78
COc1ccc(C(=O)OCC(=O)NC(C)CCc2ccccc2)cc1 (stereo not drawn)	i	i	i	i	i
CN(Cc1ccccc1)C(=O)CCC1CCN(C(=O)CC2=CCCCC2)CC1	i	i	i	71	i
CC(=O)c1ccc(S(=O)(=O)Nc2ccc(N3CCOCC3)cc2)cc1	i	i	i	i	i
O=C(N/N=C/C=C/c1ccco1)c1ccncc1	i	i	i	i	i
COCCN(C(=S)Nc1c(C)cccc1C)C(C)c1cccnc1 (stereo not drawn)	i	i	i	i	-51.8
Cc1ccc(NC(=O)Nc2cccc3ccccc23)cc1	i	i	i	i	i
Cc1ccccc1S(=O)(=O)Nc1nc2ccccc2nc1N1CCc2ccccc2C1	i	i	i	71	i
C/C=C/c1ccc(OCC(=O)Nc2cc(OC)c(OC)c(OC)c2)c(OC)c1	i	i	i	i	-52.3
COc1nc(-c2ccccc2)ccc1-c1noc(COc2ccccc2)n1	i	i	i	i	-68.3
CC(Sc1ccc(Cl)cc1)C(=O)NNC(=O)c1csc(N2CCOCC2)n1 (stereo not drawn)	i	i	i	i	i
CSc1ncccc1C(=O)OCC(=O)c1cc(C)n(CC2CCCO2)c1C (stereo not drawn)	i	i	i	i	-52.0
CC1(C)Cc2c(sc(NC(=O)c3ccc(C(=O)c4ccccc4)cc3)c2C(N)=O)C(C)(C)N1	i	i	i	i	i
SMILES	Lipid droplet	NS3 helicase inh	HSP90 inh	HSF-1 act	HSF1 inhib
CN1CCN(S(=O)(=O)c2ccc(N3CCN(S(=O)(=O)/C=C/c4ccccc4)CC3)nc2)CC1	nt	i	i	i	i
Cc1nc2cc(NC(=O)CCS(=O)(=O)c3ccccc3)ccc2s1	i	i	i	52.2	i
Cc1nc2sc3c(c2c(=O)[nH]1)CCC3	i	i	i	i	i
NS(=O)(=O)c1ccc(NC(=S)NCc2ccco2)cc1	i	i	i	i	i
CCOC(=O)c1nn(-c2ccc(C)cc2)cc1C(=O)c1ccccc1	i	i	i	59	i
Cc1cc(C)cc(N(CC(=O)NC2CCCC2)S(=O)(=O)c2c(C)[nH]c(=O)[nH]c2=O)c1	i	i	i	i	i
CCOC(=O)C1=C(C)NC(=S)NC1c1ccc(C)s1 (stereo not drawn)	i	i	i	i	i
C[C@@H]1C(NC(=O)c2ccccc2)CC2CC1C2(C)C (stereo partly drawn)	i	i	i	73	i
CCCN1C(=O)S/C(=C\c2ccc(N3CCOCC3)o2)C1=O	i	i	i	92.6	i
CCSc1ccc(C(=O)Nc2ccc(Br)cn2)cc1[N+](=O)[O-]	i	i	i	i	i
NS(=O)(=O)c1cccc(NC(=O)CNC(=O)CC23CC4CC(CC(C4)C2)C3)c1	i	i	i	i	-77
Cc1ccc(-c2cnc3cc(C)nn3c2)cc1	i	i	i	57	i
CC(/C=N/NC(=O)c1cc(-c2ccc(Cl)cc2)nc2ccccc12)=C\c1ccco1	?	i	i	i	i
CCc1ccccc1NC(=O)CC(c1ccc(OC)cc1)n1cccc1 (stereo not drawn)	i	i	i	81	i
O=C(Cc1ccc(Cl)cc1)N1CCc2ccccc2C1	nt	nt	nt	59	i
COc1ccc2[nH]c(=O)c(CN(C3CCCCC3)C(c3nnnn3Cc3ccco3)C(C)C)cc2c1 (stereo not drawn)	nt	i	i	119	i
NS(=O)(=O)c1ccc(CNC(=S)Nc2ccc(F)c(Cl)c2)cc1	i	i	i	i	i
COC(=O)c1cc(OC)c(OC)cc1NC(=S)NC(=O)c1ccco1	i	i	i	73	i
CCN(CCCNC(=O)C1CCC(=O)N1Cc1ccc(C)cc1)c1cccc(C)c1 (stereo not drawn)	nt	i	i	85	i
Cc1ccccc1OCCC(=O)Nc1ccc(N2CCOCC2)cc1N1CCOCC1	nt	nt	nt	i	i
CCOC(=O)C(=CNc1ccc(S(N)(=O)=O)cc1)C(=O)OCC	i	i	i	i	i
Oc1ccc(/C=N/N(c2ccccc2)c2ccccc2)cc1O	i	i	i	83	i
N#CCc1ccc(NC(=O)Nc2cccc3ccccc23)cc1	nt	i	i	i	-77.6
COc1ccc(N=Cc2c(O)[nH]c3ccccc23)cc1	nt	i	i	63.2	i
COc1ccc(N=Cc2ccc[nH]2)cc1	i	i	i	i	-62
SMILES	Lipid droplet	NS3 helicase inh	HSP90 inh	HSF-1 act	HSF1 inhib
Cc1sc2nc(C)n(/N=C/c3ccc(O)cc3O)c(=O)c2c1C	i	i	i	63	i
CCOC(CCn1c(SCC(=O)NC2CCCC2)nc2ccccc2c1=O)OCC	i	i	i	i	i
Cc1ccc(C(=O)OCC(=O)c2ccc(Cl)s2)s1	i	i	i	60	i
Cc1ccccc1NC(=O)c1nc[nH]c1C(=O)NCc1ccccc1	i	i	i	58.8	i
CCCN1C(=O)c2ccc(C(=O)Nc3nccs3)cc2C1=O	i	i	i	i	i
COc1ccc(-c2nc3c(c4nnc(SC(C)C(=O)Nc5ccccc5)n24)COC(C)(C)C3)cc1 (stereo not drawn)	66	i	i	i	i
CCC1(c2ccccc2)NC(=O)N(CC(=O)Nc2ccc(S(=O)(=O)Nc3ncccn3)cc2)C1=O (stereo not drawn)	nt	nt	nt	i	i
Cc1ccc(S(=O)(=O)NNC(=O)c2sc3nc(C)cc(C)c3c2-n2cccc2)cc1	i	i	i	73	i
COc1ccc(NC(=O)CSc2nc3ccccc3nc2N2CCCC2)c(OC)c1	i	i	i	i	i

Screening data: PubChem BioAssay, several laboratories
